Experimental data from ChEMBL document CHEMBL4130578, “Synthesis, biological evaluation and structure-activity relationship studies of hederacolchiside E and its derivatives as potential anti-Alzheimer agents” (Eur J Med Chem, 2018).
The source made the active and inactive calls. The calls are words filed in the database; no cut-off is given here.

How the values were obtained:
PC-12 [1] = assay: Cytoprotection against amyloid beta (1 to 42)-induced cell injury in rat PC12 cells assessed as cell viability at 10 uM preincubated for 12 hrs followed by amyloid beta (1 to 42) addition measured after 12 hrs by MTT assay (reference value: 55.3 +/- 1.5%); format: functional; conditions: read-out: Activity
PC-12 [2] = assay: Cytoprotection against amyloid beta (1 to 42)-induced cell injury in rat PC12 cells assessed as cell viability at 50 uM preincubated for 12 hrs followed by amyloid beta (1 to 42) addition measured after 12 hrs by MTT assay (reference value: 55.3 +/- 1.5%); format: functional; conditions: read-out: Activity
PC-12 [3] = assay: Cytoprotection against H2O2-induced cell injury in rat PC12 cells assessed as increase in cell viability at 1 to 50 uM preincubated for 12 hrs followed by H2O2 addition measured after 12 hrs by MTT assay; format: functional, cell-based
In short: (§1)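 PC12 cells grown in RPMI-1640 with 15% FBS and penicillin/streptomycin, subcultured every 2 days and cultured 8 days before use. Cells seeded at 1 × 10^4/well, after 12 h pretreated with compound 12 h, then exposed to 200 µM H2O2 for 12 h. MTT added for 4 h, formazan dissolved in DMSO, OD 490 nm read. Viability given as % of untreated control, mean ± SD, n = 3, ANOVA with Dunnett's test.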

PC-12 [4] = assay: Cytoprotection against H2O2-induced cell injury in rat PC12 cells assessed as increase in cell viability at 20 uM preincubated for 12 hrs followed by H2O2 addition measured after 12 hrs by MTT assay; format: functional, cell-based; in short: as §1

Row | SMILES | viability at 10 µM (PC-12 [1]) [%] | viability at 50 µM (PC-12 [2]) [%] | Activity (PC-12 [3]) | Activity (PC-12 [4])
1 | C[C@@H]1O[C@@H](O[C@H]2[C@H](O[C@H]3CC[C@]4(C)[C@H]5CC=C6[C@@H]7CC(C)(C)CC[C@]7(C(=O)O[C@@H]7O[C@H](CO)[C@@H](O[C@@H]8O[C@@H](C)[C@H](O)[C@@H](O)[C@H]8O)[C@H](O)[C@H]7O)CC[C@@]6(C)[C@]5(C)CC[C@H]4C3(C)C)OC[C@H](O[C@@H]3O[C@H](CO)[C@@H](O)[C@H](O)[C@H]3O)[C@@H]2O)[C@H](O)[C@H](O)[C@H]1O | 59.3 | 63.3 | Active | –
2 | CC1=NN(c2ccccc2)C(=O)C1 | – | – | – | Active
